MDM2 E3 inh = MDM2-luciferase reporter signal enhancers, primary screen, MDM2 E3 ligase inhibitor project, cell-based, luminescence, 1536-well. cell-based MDM2 ubiquitination luciferase reporter, 2 h; 0 = plate control, 100 = twice control, blank-subtracted. actives 0.11% (n = 210,000). signal enhancement, % at 5 µM;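 active = signal enhancement of 30% or more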;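 also: luminescence tracks abundance of the self-degrading MDM2-luciferase fusion protein; higher signal means inhibition of MDM2 E3 ligase activity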
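Test system: stable mammalian line carrying autodegrading MDM2–luciferase fusion reporter; quantity: 2000 cells in each well; times: 4 h cell settling then 2 h compound exposure, 37 °C; detection: luminescence with SteadyLite reagent, 15 min at room temperature; evaluation: percent signal gain over controls, blank-subtracted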
Lipid droplet = inhibitors of hepatocyte lipid droplet formation, primary screen, imaging, high-throughput imaging, BODIPY stain; inhibition, % at 6.5 µM; AID 1656, 2009; AML12 mouse hepatocytes, oleate lipid droplets; actives 0.4% (n = 240,000);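 active = lipid droplet intensity inhibited by at least 50%, with more than 500 cells counted; inconclusive = wells with under 300 cells, treated as cytotoxic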
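Assay system: AML12 mouse liver cells | Compound: 6.5 µM single-point dosing | Schedule: Overnight exposure | Technique: Fluorescence imaging, 20x objective, two fields per well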
pCIP destab = p/CIP-EGFP fusion destabilizers, primary screen, fluorescence, F442A cells; Q05BA5; 16 h; decrease of EGFP signal, % at 10 µM; actives 0.01% (n = 290,000);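 active = EGFP signal decrease of at least 30% at 10 µM or well 3 SD below plate mean, unless failing retest; inactive = the rest, including hits failing retest or dose response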
Lipid drop inh = hepatocyte lipid droplet accumulation inhibitors, confirmation, imaging, AML12 mouse hepatocytes, single concentration, high-content. shares compounds with Lipid droplet. BODIPY lipid droplet imaging; droplets induced with 100 µM oleic acid. inhibition, % at 5.2 µM. actives 65% (n = 870). AID 463183, 2010;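 active = inhibition of lipid droplet metric at least 50%, with more than 300 cells in each of four replicates; inconclusive = wells under 300 cells, flagged as toxic or low count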;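 also: plate controls were DMSO with oleic acid for no effect and 5 µM Triacsin-C for full effect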
AML12 cytotox = AML12 hepatocyte cytotoxicity, counter-screen for hepatic lipid droplet formation project, imaging, DAPI nuclear morphology imaging; shares compounds with Lipid droplet; AML12 mouse hepatocytes; stronger effect = higher value; cells fed 100 µM oleate overnight; z-score at 5 µM; actives 3% (n = 870); AID 463200, 2010; in the data active = z-score above about 6.3;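 also: compound exposure lasted overnight at 37 °C before fixation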
AML12 tox conf = AML12 hepatocyte cytotoxicity, confirmation, cytotoxicity control for hepatic lipid droplet formation project, cell-based, single concentration; shares compounds with Lipid droplet; AML12 mouse hepatocyte viability, ATP luminescence; cells loaded with 100 µM oleic acid; cytotoxicity, % at 50 µM; 530 tested, under 10 active;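 active = cytotoxicity above 50% in each of four replicates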;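 also: compound exposure lasted overnight at 37 °C before the ATP read; 0% = DMSO-treated cells and 100% = wells with no cells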
Active calls of the source: *; ? = inconclusive; nt = no result shown. The full list was thinned out, with hits kept by preference.

SMILES	MDM2 E3 inh	Lipid droplet	pCIP destab	Lipid drop inh	AML12 cytotox	others
Cc1ccc(O)c(NC(=O)C2=CC(c3cccs3)=NS(=O)(=O)N2C)c1	nt	?	1	nt	nt
CCCCn1c(=O)[nH]c(=O)c2c1nc(-c1ccccn1)n2CC	nt	-2	11	nt	nt
COc1ccc(NS(=O)(=O)c2ccc(NC(=S)NCC3CCCO3)cc2)cc1 (centres undefined)	nt	84*	0	100*	-0.39	AML12 tox conf=19
COc1cccc(NC(=O)CN(Cc2ccccc2)S(C)(=O)=O)c1	9	50*	-1	43	-0.27
Cc1cccc(NC(=O)c2nc[nH]c2C(=O)NCC(=O)OC(C)(C)C)c1	0	52*	1	8	0.56
COc1cc2c3nnc(-c4ccc(F)cc4)c-3cn(Cc3cccc(F)c3)c2cc1OC	-23	-4	-61	nt	nt
COc1ccc(Cl)cc1NC(=O)CCNC(=O)OCc1ccccc1	-6	63*	3	100*	0.064	AML12 tox conf=2
Cc1nn(-c2ccccc2)c2nc(C(Cl)(Cl)Cl)[nH]c(=O)c12	-10	-5	-3	nt	nt
COc1ccc(S(=O)(=O)N(CC(=O)N2CCCCCC2)c2ccccc2OC)cc1	nt	58*	4	-12	-1.3
CCCN1C(=O)/C(=C\C=C2/Sc3ccccc3N2CC)SC1=S	-15	21	-5	nt	nt
Cc1c(Cl)sn(-c2ccc(Cl)cc2)c1=O	-14	59*	-9	-13	11*
CCCCOc1ccc(-c2ncc(Cl)cn2)cc1	-32	8	-12	nt	nt
Cn1nc(NC(=O)CC(C)(C)CC(=O)O)c2ccccc21	-5	1	-12	nt	nt
COc1cc2c(cc1NC(=O)CSc1nc3ccc(C)cc3[nH]1)oc1ccccc12	1	52*	13	99*	-0.06
COc1ccc(CCNC(=O)C/C(C)=N/NC(=O)Cc2cccc3ccccc23)cc1OC	-9	10	8	nt	nt
COc1cc(C(=O)NCCN2C(=O)S/C(=C\c3ccc(F)cc3)C2=O)ccc1OCC(=O)N1CCOCC1	-3	4	-1	nt	nt
CCCC1OC2CC3C4CCC5=CC(=O)C=CC5(C)C4C(O)CC3(C)C2(C(=O)O)O1 (centres undefined)	nt	7	-9	nt	nt
COc1cccc(CNC(=O)COc2ccc(C(=O)c3ccccc3)cc2)c1	nt	10	4	nt	nt
CC1(C)Oc2ccc3ccc(=O)oc3c2/C(=C/Nc2ccc(O)cc2)C1=O	-2	56*	4	94*	-0.42	AML12 tox conf=-12
COc1cc2ncnc(NCc3ccccc3Cl)c2cc1OC	-14	52*	-3	65*	17*
COC(=O)[C@H](Cc1c[nH]c2ccccc12)NC(=O)Nc1ccccc1OC	-8	-11	-14	nt	nt
COc1ccc(CNC(=O)C/C(C)=N/NC(=O)c2ccccc2OC)cc1	nt	-3	6	nt	nt
Cc1nn(-c2ccc(Cl)cc2)c(=O)c2ccccc12	-6	-15	7	nt	nt
O=C(Nc1nc(-c2ccc(-c3ccccc3)cc2)cs1)C1CCCO1 (centres undefined)	-11	61*	2	102*	0.32	AML12 tox conf=9
N#CC(C#N)=c1ccc2c(c1)N1C(c3ccccc3)=CC(c3ccccc3)C3CCCCC31N=2 (centres undefined)	nt	65*	-14	50	-1.1
SMILES	MDM2 E3 inh	Lipid droplet	pCIP destab	Lipid drop inh	AML12 cytotox	others
O=C(NCCc1ccccn1)c1ccc2nc(Cc3ccccc3F)oc2c1	nt	10	-9	nt	nt
N#Cc1cccc(S(=O)(=O)Nc2c(NC3CCCCC3)c3ccccc3oc2=O)c1	nt	-1	-2	nt	nt
CN(C)C(=O)C1C2NC(=S)N(c3cccc(Cl)c3)C1(C)Oc1ccc(Cl)cc12 (centres undefined)	-4	-36	8	nt	nt
CC(=O)Nc1cccc(OCC(=O)Nc2ccccc2)c1	-10	2	4	nt	nt
CCN(CC)c1ccc(NC(=O)CN2CCN(S(=O)(=O)c3cc(Cl)ccc3OC)CC2)cc1	-5	60*	-1	63*	0.61	AML12 tox conf=12
Cc1cc(C)c(S(=O)(=O)CCC(C)C)c(=O)[nH]1	-4	-4	-1	nt	nt
Cn1c(C(=O)N2CCC(C(N)=O)CC2)cc2cc(Cl)ccc21	nt	7	3	nt	nt
COCCCN1C(=O)CC(C(=O)OC)=C1C	-9	4	-12	nt	nt
COc1cc(C)ccc1OCc1cc(C(=O)N(Cc2nccn2C)C(C)C)no1	nt	-16	-17	nt	nt
O=C(CSCc1cccc(Br)c1)N=Nc1c(O)[nH]c2ccccc12	0	nt	4	nt	nt
COCCNC(=O)/C(C#N)=C/c1ccc(O)cc1	nt	-22	-6	nt	nt
COc1cccc(NC(=O)N2CCCC(C(=O)Nc3ccccc3OC)C2)c1 (centres undefined)	5	nt	7	nt	nt
COc1cccc(NC(=O)CCC(=O)Nc2ccc3nc(N4CCOCC4)cc(C)c3c2)c1	nt	14	-13	nt	nt
Cc1ccc(C(=O)N(Nc2nc3ccccc3s2)C(=O)c2ccc(C)cc2)cc1	0	-1	1	nt	nt
CCOc1ccc(CCNC(=O)C2(c3ccccc3)CC2)cc1OCC	nt	56*	-21	83*	-0.36	AML12 tox conf=13
COc1ccccc1N1CCN(C(=O)CSc2nc3ccccc3nc2N2CCCCC2)CC1	nt	14	9	nt	nt
CS(=O)(=O)N(CC(=O)Nc1ccc2c(c1)OCCO2)Cc1ccc(Cl)cc1	-21	0	12	nt	nt
C=CCSc1n[nH]c(-c2ccc(OCCC)cc2)n1	-21	37	-7	nt	nt
CCOC(=O)c1ccc(NC(=O)CN(Cc2ccc(Cl)cc2)S(C)(=O)=O)cc1	-10	50*	-2	76*	-0.59	AML12 tox conf=2
CCOC(=O)N1CCN(C(=O)CN(c2ccccc2OC)S(=O)(=O)c2ccc(OC)cc2)CC1	-1	0	-8	nt	nt
O=C1NC(=O)C(c2ccc(F)cc2)N1 (centres undefined)	nt	-9	-10	nt	nt
CCOc1ccc(NC(=O)CN(C)C(=O)C2CCCC2)cc1OCC	-4	-16	0	nt	nt
COc1ccc(C2(c3ccc(OC)cc3)NC(=O)N(CC(=O)Nc3cc(C)ccc3OC)C2=O)cc1	nt	86*	-5	106*	-1	AML12 tox conf=12
COc1ccccc1NC(=O)N1CCC(C(=O)c2ccc(F)cc2)CC1	-13	39	-17	nt	nt
COc1ccc(OC)c(CCNC(=O)C(C)n2nc(C)c3c(C)n(-c4ccccc4)nc3c2=O)c1 (centres undefined)	nt	42	-10	nt	nt
